Assay outcomes deposited in PubChem by several laboratories.
Rows were chosen to be rich in hits. Some 3.7% of all compounds tested hit in one or more screens of this group.
OX1R antag-1 – OX1R (human) antagonism; actives 1.8% (n = 330,000); O43613; OX1R-expressing cells, FRET antagonist read-out; inhibition, % at 6.6 µM; in the data active means inhibition mostly above about 38%, no sharp cut-off; inactive means mostly below about 40%
OX1R antag-2 – blocks the human orexin 1 receptor | inhibition, % at 5 µM | actives 0.43% (n = 330,000) | CHO/OX1R cells, Fluo-8 calcium fluorescence, orexin A | O43613;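 active means inhibition above its plate's threshold, mean inhibition of all tested compounds on the plate plus 3 SD, cut at about 37% in these data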
CHO parental Ca – counter-screen for OX1R antagonists: effect in parental CHO cells; parental CHO-K1, ATP-induced calcium, Fluo-8 fluorescence; inhibition, % at 5.6 µM; actives 0.63% (n = 330,000); AID 463079;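 active means inhibition above that plate's mean sample inhibition plus 3 SD, cut at about 26% in these data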
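Assay system: untransfected parental CHO cell line. Also added: ATP agonist challenge. Dosing: one dose, 5.6 µM nominal. Measured by: Fluo-8 fluorescence. Read-out: % inhibition. Benchmarks: ATP wells versus no-ATP DMSO wells. Repeats: no replicates.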
PGE2 EP2 inh – inhibitors of human EP2 prostaglandin E2 receptor; inhibition, % at 25 µM; C6 glioma cells expressing human EP2, cAMP TR-FRET; cells stimulated with saturating PGE2; actives 0.52% (n = 260,000); AID 1422;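 active means percent inhibition above 40 after rounding to a whole number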;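 further: rat C6 glioma host cells with rolipram phosphodiesterase inhibitor present; the protocol text gives 20 µM as final concentration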
Target sequence (P43116 whole entry, looked up): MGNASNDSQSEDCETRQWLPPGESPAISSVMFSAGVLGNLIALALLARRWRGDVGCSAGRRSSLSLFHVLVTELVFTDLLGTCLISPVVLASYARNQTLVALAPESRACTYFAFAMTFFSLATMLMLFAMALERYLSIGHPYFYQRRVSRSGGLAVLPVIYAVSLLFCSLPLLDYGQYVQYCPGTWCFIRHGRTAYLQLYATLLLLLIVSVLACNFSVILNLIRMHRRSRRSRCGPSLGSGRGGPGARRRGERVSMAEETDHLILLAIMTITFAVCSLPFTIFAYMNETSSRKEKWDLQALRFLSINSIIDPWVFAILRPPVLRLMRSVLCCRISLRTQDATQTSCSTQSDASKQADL
EP2 mod – modulators of human EP2 prostaglandin E2 receptor | P43116 | EP2-expressing cells, cAMP HTRF FRET, PGE2 co-stimulation | induction, % at 25 µM | actives 0.83% (n = 260,000) | AID 940;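 active means compounds whose cAMP rise, as percent of the full-agonist control response, exceeds 60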;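 further: rat C6 glioma line stably carrying human EP2 under a CMV promoter; the protocol text gives 20 µM as final concentration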
GPR7 antag – human neuropeptides B/W receptor 1 antagonism | P48145 | inhibition, % at 4.4 µM | actives 1.1% (n = 290,000) | AID 1861 | GPR7-expressing cells, fluorescence antagonist assay; in the data active means inhibition above about 16%, passing the limit was not always enough;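 further: cells stimulated with the agonist NPW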
Target sequence (P48145 whole entry, looked up): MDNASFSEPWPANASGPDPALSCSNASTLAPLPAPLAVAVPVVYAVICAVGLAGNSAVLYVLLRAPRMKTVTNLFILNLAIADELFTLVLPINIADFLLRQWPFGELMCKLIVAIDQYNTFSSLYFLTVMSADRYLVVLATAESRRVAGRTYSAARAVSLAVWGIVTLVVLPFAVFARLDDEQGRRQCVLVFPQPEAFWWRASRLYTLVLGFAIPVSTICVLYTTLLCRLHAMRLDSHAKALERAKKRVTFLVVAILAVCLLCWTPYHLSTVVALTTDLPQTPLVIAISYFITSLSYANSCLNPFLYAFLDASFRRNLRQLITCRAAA
Each line names hits and unclear results; the compound was inactive in the other large screens; ! = repeats disagree.

c1csc(COc2ccccc2CNC2CCCCC2)c1	GPR7 antag 24
CCOC(=O)c1c(NC(=S)Nc2ccccc2)sc(C)c1C	OX1R antag-1 37.5
CCN1CCN(CC(=O)Nc2ccc3c(c2)OCO3)C(=O)C1=O	none
O=C(Cc1c(O)c2ccccc2[nH]c1=O)NCc1ccc(F)cc1	none
N#C/C(=C\c1ccc(-c2nc3ccccc3s2)o1)C(N)=O	OX1R antag-1 52
COc1ccc2[nH]c3c(=S)nc[nH]c3c2c1	EP2 mod 62
CSc1ccc(CCNC(=O)CSc2ccsc2[N+](=O)[O-])cc1	none
C=C1C(=O)C=C2CN(C(=O)c3ccccc3)[C@@](Cc3ccc(F)cc3)(C(=O)OC)[C@@H]12	OX1R antag-2 74.8, PGE2 EP2 inh 92.3, GPR7 antag 85.4
CC(C)(C)NC(=O)Nc1ccc2snnc2c1	none (no result: OX1R antag-1, OX1R antag-2, CHO parental Ca, GPR7 antag)
CCS(=O)(=O)n1nc(-c2ccccc2)cc1N	none
Oc1cc(O)c2c(c1)O[C@H](c1ccc(O)c(O)c1)[C@@H](O)[C@@H]2c1c(O)cc(O)c2c1O[C@@H](c1ccc(O)c(O)c1)[C@H](O)C2	PGE2 EP2 inh 51.1 (no result: OX1R antag-1, OX1R antag-2, CHO parental Ca, GPR7 antag)
NS(=O)(=O)c1ccc(N=Nc2cc3ccccc3c(C(=O)O)c2O)cc1	PGE2 EP2 inh 45.3 (no result: OX1R antag-1, OX1R antag-2, CHO parental Ca, GPR7 antag)
COCCN1Cc2cccc(C(=O)Nc3cc(OC)ccc3OC)c2C1=O	none (no result: PGE2 EP2 inh)
Cc1ccc(CC(=O)Nc2cccc([N+](=O)[O-])c2)cc1	GPR7 antag 19.4
COc1cc(/C=C2\SC(=S)N(NC(=O)c3ccccc3O)C2=O)ccc1O	CHO parental Ca 35.3 (no result: PGE2 EP2 inh, EP2 mod)
Cc1ccc(-c2cc3c(nn2)-c2ccccc2C3=O)cc1	OX1R antag-1 44
O=C(c1ccc(CSc2nc3ccncc3[nH]2)cc1)N1CCN(c2cccc(Cl)c2)CC1	OX1R antag-1 34, CHO parental Ca 73
COc1ccc(CNC(=O)CN(c2ccc(C(C)=O)cc2)S(=O)(=O)c2ccc(C)cc2)cc1OC	none (no result: PGE2 EP2 inh, EP2 mod, GPR7 antag)
CCc1ccc(S(=O)(=O)NC2CC(C)(C)NC(C)(C)C2)cc1	none
Cc1cc(NC(=O)c2ccc(Cn3cc([N+](=O)[O-])cn3)o2)no1	none (no result: OX1R antag-1, OX1R antag-2, CHO parental Ca, PGE2 EP2 inh, EP2 mod)
O=c1cc(CSc2nnc(-c3cccs3)n2Cc2ccccc2)nc2sc3ccccc3n12	CHO parental Ca 51.7, GPR7 antag 29.7
CS(=O)(=O)N1CCC(C(=O)Nc2cccc(C(F)(F)F)c2)CC1	none
Nc1nnc(CC(=O)N/N=C\c2ccc(-c3cccc(Cl)c3)o2)s1	none
Cc1onc(-c2c(F)cccc2Cl)c1C(=O)N[C@@H]1C(=O)N2[C@H]1SC(C)(C)[C@H]2C(=O)O	PGE2 EP2 inh 54.8 (no result: OX1R antag-1, OX1R antag-2, CHO parental Ca, GPR7 antag)
CC1Oc2ccccc2C=C1/C=N/NC(=O)c1ccccc1O (stereo unspecified)	OX1R antag-1 75.2
C[C@@H]1NC(=O)[C@H](CC(N)=O)NC(=O)c2cc([N+](=O)[O-])cc(I)c2OCC[C@@H](C(=O)NC(CC(=O)O)C(N)=O)NC1=O (stereo partly specified)	none
CCCSc1nnc(N2C(=O)C(O)=C(C(=O)c3ccco3)C2c2ccccc2F)s1 (stereo unspecified)	none (no result: PGE2 EP2 inh, EP2 mod)
CC(C)N(Cc1nc(-c2ccccc2)no1)C(=O)CSc1ccccc1	OX1R antag-1 39.3
O=C(COC(=O)c1ccc2c(c1Cl)C(=O)c1ccccc1C2=O)NC1CC1	OX1R antag-1 61
COc1cccc(OCC(=O)N(Cc2nc(-c3ccc(Cl)cc3)no2)C(C)C)c1	OX1R antag-1 46.7
FC(F)(F)c1ccc(N=Cc2sc(N3CCOCC3)nc2-c2ccccc2)cc1	PGE2 EP2 inh 46.1
COCCOc1nc2c(c(=O)n(C)c(=O)n2C)n1Cc1cccc(OC)c1	CHO parental Ca 45
C(=N\N1CCN(C2c3ccccc3-c3ccccc32)CC1)/c1ccccn1	none
CCC(C)(C(=O)NC1CCCCC1)N(C(=O)c1ccccn1)c1ccccc1 (stereo unspecified)	none
N#Cc1c(-c2cccs2)cc(-c2cccnc2)nc1N	OX1R antag-1 46
O=C(c1ccco1)N1N=C(C2CCCCC2)CC1(O)C(F)(F)F (stereo unspecified)	none
O=c1nc(/C=C/c2ccc(-c3ccc(F)cc3)o2)cc(C(F)(F)F)[nH]1	OX1R antag-2 53
COc1ccc(OCC(=O)Nc2cccc(NC(=O)COc3ccc(OC)cc3)n2)cc1	none
Cc1cccc2c1N(CCOc1ccc(C(C)(C)C)cc1)C(=O)C2=O	none
CCOc1ccc(OCc2ccc(C(=O)Nc3cccnc3)cc2)cc1	none (no result: PGE2 EP2 inh, EP2 mod, GPR7 antag)
CS(=O)(=O)c1cccc(NC(=O)C2CCCN2S(=O)(=O)c2ccc(F)cc2)c1 (stereo unspecified)	OX1R antag-1 54.9 (no result: PGE2 EP2 inh, EP2 mod)
O=C(N/N=C/c1cccnc1)c1ccc([N+](=O)[O-])cc1Cl	OX1R antag-1 34.9
CCOC(=O)c1ccc2nc(C)c(CCC(C)=O)c(Cl)c2c1	none
Cc1ccc(C)c2[nH]c(=O)c(CN(Cc3ccco3)Cc3nnnn3C3CCCCC3)cc12	EP2 mod 72 (no result: OX1R antag-1, OX1R antag-2, CHO parental Ca, GPR7 antag)
CCN1CCN(c2oc(COc3ccc(-c4ccccc4)cc3)nc2C#N)CC1	none
Cc1cc(C)c2c(c1)c1nnc(SCCN3CCCCC3)nc1n2C	none (no result: OX1R antag-1, OX1R antag-2, CHO parental Ca, PGE2 EP2 inh, EP2 mod)
COc1ccc2c(c1)NC(c1ccc(N(C)C)cc1)c1cccn1-2 (stereo unspecified)	OX1R antag-1 67
NS(=O)(=O)c1ccc(N=Nc2ccc(O)c(C(=O)O)c2)cc1	none (no result: OX1R antag-1, OX1R antag-2, CHO parental Ca, GPR7 antag)
O=C(O)CCC/C=C\C[C@@H]1[C@@H](/C=C/[C@@H](O)COc2cccc(Cl)c2)[C@H](O)C[C@@H]1O	none
Nc1c(C(=O)c2cccs2)oc2ccccc12	OX1R antag-1 68
Cc1c(C(=O)O)cccc1-c1ccc(/C=C2/NC(=O)N(c3ccccc3)C2=O)o1	none
c1ccc(CCNc2ncnc3scc(C4COc5ccccc5O4)c23)cc1 (stereo unspecified)	CHO parental Ca 51.0
O=C1Nc2ccc(Br)cc2/C1=C/C1CC=CCC1 (stereo unspecified)	CHO parental Ca 32.7
O=C(NN1C(=O)/C(=C/c2ccc(O)cc2)SC1=S)c1cccc(O)c1	none (no result: PGE2 EP2 inh, EP2 mod)
O=C(Nc1ccccc1)NC1CCCCCCC1	none (no result: PGE2 EP2 inh, EP2 mod, GPR7 antag)
O=C(CSc1cccc[n+]1[O-])Nc1cc(Cl)ccc1[N+](=O)[O-]	OX1R antag-1 38 (no result: PGE2 EP2 inh, EP2 mod, GPR7 antag)
CCOC(=O)c1c(N)sc(=S)c2c1CCC2	PGE2 EP2 inh 61
COC(=O)c1ccc(CSc2nc3c(cnn3-c3ccc(C)c(C)c3)c(=O)[nH]2)o1	EP2 mod 64.6
COC(=O)[C@H](Cc1ccccc1)NC(=O)O[C@H]1C(=O)c2ccc(OC)cc2O[C@@H]1c1ccc2c(c1)OCO2	PGE2 EP2 inh 51
Cc1ccc(C)c2[nH]c(=O)c(C(c3nnnn3CCc3ccccc3)N3CCCCC3)cc12 (stereo unspecified)	EP2 mod 84.6 (no result: OX1R antag-1, OX1R antag-2, CHO parental Ca, GPR7 antag)
Cc1cccc(C(=O)NNC(=O)C2CCN(C(=O)OC(C)(C)C)CC2)c1	none (no result: PGE2 EP2 inh, EP2 mod)
Cc1cc(C)n2ncc(CN3CCC(O)(c4ccc(F)cc4)CC3)c2n1	none (no result: OX1R antag-1, OX1R antag-2, CHO parental Ca, GPR7 antag)
COc1cccc(Nc2c([N+](=O)[O-])cncc2[N+](=O)[O-])c1	OX1R antag-1 75.9 (no result: PGE2 EP2 inh, EP2 mod)
COc1ccccc1OCC(=O)N(Cc1nc(-c2ccccc2)no1)C(C)C	none (no result: PGE2 EP2 inh, EP2 mod)
COCCCNC(=O)c1cc2c(=O)n3cccc(C)c3nc2s1	none (no result: PGE2 EP2 inh, EP2 mod)
